Published values gathered from unrelated publications.
Protocols differ between the studies behind these lines.
Matrix: plasma

Cc1ncc(C)n2nc(/C=C/c3nc(N4CCCC4)cc(N4CCOCC4)n3)nc12  bioavailability (male Sprague-Dawley rat; oral; 0.3 mg/kg): 33%
Cl.Cl.O=C(CCN1CCCCC1)c1ccc(-c2ccc(C(=O)CCN3CCCCC3)cc2)cc1  bioavailability (Sprague-Dawley rat; oral; 100 mg/kg): 24.2%
C#Cc1ccc2c(c1)C(c1ccccn1)=NCc1c(-c3cnco3)ncn1-2  bioavailability (male Sprague-Dawley rat; intraperitoneal; 10 mg/kg): 69%
CN(C)C(=O)Oc1cc(OC(=O)N(C)C)cc(-c2cc3ccc(O)cc3o2)c1  bioavailability (male rat; oral; 5 mg/kg): 3.01%
CS(=O)(=O)Nc1ccc(-c2ccnc(Nc3ccc(-n4ccnn4)cc3)n2)cc1  bioavailability (Sprague-Dawley rat; oral; 2 mg/kg): 5%
COc1ncccc1-c1cnn2ccc(N3CCN(C(=O)OC(C)C)CC3)nc12  bioavailability (rat; oral; 10 mg/kg): 50%
Cn1cnc(Cn2c(=O)[nH]/c(=N\c3cc4cn(C)nc4cc3Cl)n(Cc3cc(F)c(F)cc3F)c2=O)n1  bioavailability (male Sprague-Dawley rat; oral; 25 mg/kg): 129%
CCC[C@@](N)(CO)CCc1ccc(OCCCCCC(C)C)cc1  bioavailability (rat; oral; 30 mg/kg): 35%
O=C([O-])C(=O)[O-].[NH-][C@@H]1CCCC[C@H]1[NH-].[Pt+4] (relative stereo)  bioavailability (rat; intravenous; 5 mg/kg): 100%
Cc1cnc(N2CC3(CCOCC3)C2)c(C(=O)Nc2ccc(C(=O)N3CCc4cc(C(=O)Nc5c(C)cccc5F)sc4-c4ccccc43)cc2)c1  bioavailability (rat; inhaled; 2.7 mg/kg; single dose): < 3%
N=c1c2c(-c3ccccc3)c(-c3ccccc3)n(Cc3ccccc3)c2ncn1[C@H]1CC[C@H](O)CC1  bioavailability (male Sprague-Dawley rat; oral; 2 mg/kg; single dose): > 80%
[2H]C([2H])(c1cc(F)c(F)cc1F)n1c(=O)n(Cc2ncn(C)n2)c(=O)[nH]/c1=N\c1cc2cn(C)nc2cc1Cl  bioavailability (male Sprague-Dawley rat; oral; 25 mg/kg): 117%
O=C(Nc1cccnn1)N1CCN([C@@H]2CCOc3cc(C(F)(F)F)ccc32)CC1  bioavailability (male Sprague-Dawley rat; oral; 0.3 mg/kg): 41%
